The source made the active and inactive calls. The rule behind the calls is not given here.

In assay [1] the target is T1, Serotonin 2 (5-HT2) receptor (Rattus norvegicus, UniProt P30994+P08909+P14842). Nature of the assay: Compound was evaluated for its activity by binding to 5-hydroxytryptamine 2 receptor in the rat brain using [3H]ketanserin as radioligand. The format is tissue-based. An outline of the steps:
(§1)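 Frozen male Sprague-Dawley rat brain cut into 20-μm cryostat sections. Incubated in 50 mM Tris pH 7.5 with 1 nM [3H]ketanserin and test drug, room temperature, 30 min; nonspecific binding with 2 μM pipamperone. Washed in ice-cold buffer, exposed to tritium film 6 weeks, read by densitometry.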

Assay [2] deals with Adrenergic receptor alpha. Nature of the assay: In vitro binding activity against Alpha receptor in rat brain using [3H]prazosin. Type of assay: tissue-based. Put shortly: (§2)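 Whole rat brain minus cerebellum homogenized and washed twice in 50 mM Tris-HCl pH 7.7, resuspended in Tris pH 8.0. Incubated in triplicate with 0.22 nM (final) [3H]prazosin and drug, 25 °C, 30 min. Blank was 50 μM norepinephrine. Filtered through glass fiber and scintillation counted. IC50 from three log concentrations in triplicate.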

The target in a further assay is D(2) dopamine receptor (Rattus norvegicus, UniProt P61169). The experiment in a line: Binding affinity to dopamine receptor D2 in the rat brain using [3H]NPA as radioligand. The format is tissue-based. An outline of the steps: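 Rat brain D2 binding with [3H]NPA as ligand. IC50 taken from dose-response curves over three log concentrations of test compound, each in triplicate.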
Sequence of D(2) dopamine receptor (P61169 whole entry): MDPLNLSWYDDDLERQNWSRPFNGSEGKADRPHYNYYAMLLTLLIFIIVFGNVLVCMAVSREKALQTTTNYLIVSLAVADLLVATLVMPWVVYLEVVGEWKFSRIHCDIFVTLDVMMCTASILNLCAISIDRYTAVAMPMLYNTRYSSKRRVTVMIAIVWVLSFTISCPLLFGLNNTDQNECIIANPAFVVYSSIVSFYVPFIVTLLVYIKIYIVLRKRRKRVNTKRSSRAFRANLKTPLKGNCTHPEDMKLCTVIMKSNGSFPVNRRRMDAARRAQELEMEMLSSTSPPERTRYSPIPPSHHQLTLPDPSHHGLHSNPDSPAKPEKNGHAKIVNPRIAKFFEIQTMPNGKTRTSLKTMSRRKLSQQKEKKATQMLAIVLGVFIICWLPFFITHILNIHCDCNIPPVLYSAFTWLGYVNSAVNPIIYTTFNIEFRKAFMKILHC

Assay [3] relates to Rattus norvegicus. Nature of the assay: Antipsychotic activity determined in vivo by inhibition of amphetamine induced locomotor behavior in rats by the sc administration. Type of assay: functional. An outline of the steps:
(§3)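 Male Sprague-Dawley rats (275–325 g, eight per group) habituated overnight in automated activity boxes, then dosed with test compound suspended in 90% saline/5% ethanol/5% Emulphor. d-Amphetamine sulfate 1.36 mg/kg given 1 h later. Floor quadrant crossings counted over 3 h. ANOVA with Dunnett's test; ED50 and 95% confidence limits by probit analysis of means converted to percent inhibition.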

For assay [4], the system named is Rattus norvegicus. Nature of the assay: Compound was evaluated for the inhibition of apomorphine induced stereotypy behavior in rats after sc administration. The format is functional. Also on record: unit not given here. Put shortly:
(§4)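 Male Sprague-Dawley rats (250–300 g, five per group) given test drug (2 mL/kg) or saline. At 1, 3 and 5 h they received apomorphine 0.75 mg/kg sc in water with 0.1% ascorbic acid. Stereotypy was rated every 10 min up to 50 min. ANOVA then Dunnett's t test over half-log dose multiples; MED was the lowest significant dose.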

The test system of assay [5] is Rattus norvegicus. The experiment in a line: Compound was evaluated for the inhibition of haloperidol induced catalepsy behavior in rats after sc administration. The format is functional. Also noted: unit not given here. An outline of the steps: (§5)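 Catalepsy was tested on a horizontal rod after 3 h. Test drug or vehicle was then given and catalepsy duration scored every 30 min for 2.5 h. One-way ANOVA with Dunnett's test over half-log dose multiples; MED was the lowest significant dose.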

The target of assay [6] is T2, 5-hydroxytryptamine receptor 1A (Rattus norvegicus, UniProt P19327).
T2 sequence (P19327 whole entry): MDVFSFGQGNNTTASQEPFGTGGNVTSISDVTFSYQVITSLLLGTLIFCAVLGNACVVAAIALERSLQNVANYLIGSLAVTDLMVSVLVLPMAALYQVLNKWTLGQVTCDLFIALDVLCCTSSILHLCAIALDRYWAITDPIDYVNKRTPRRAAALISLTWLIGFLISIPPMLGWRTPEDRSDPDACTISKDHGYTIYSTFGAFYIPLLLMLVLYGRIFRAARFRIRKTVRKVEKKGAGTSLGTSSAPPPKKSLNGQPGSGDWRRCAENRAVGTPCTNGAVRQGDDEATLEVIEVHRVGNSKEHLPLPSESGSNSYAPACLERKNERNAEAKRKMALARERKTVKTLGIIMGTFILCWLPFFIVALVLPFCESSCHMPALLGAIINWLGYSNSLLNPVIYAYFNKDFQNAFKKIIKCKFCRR
Nature of the assay: Binding affinity to 5-hydroxytryptamine 1A receptor in the rat brain using [3H]8-hydroxy-2-(di-n-propylamine)tetralin as radioligand. The format is tissue-based. Put shortly:
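Rat forebrain P2 membranes: lysed in 5 mM Tris acetate pH 7.4, washed, preincubated 30 min at 30 °C. Incubated with [3H]-8-OH-DPAT and test drug, 30 °C, 20 min; filtered, scintillation counted.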

For assay [7], the target named is T1, Serotonin 2 (5-HT2) receptor. The experiment in a line: (§6) Compound was evaluated In vitro for its activity by binding to 5-hydroxytryptamine 2 receptor in the rat brain using [3H]ketanserin as radioligand. Type of assay: tissue-based.
In assay [8] the test system is Rattus norvegicus. Nature of the assay: Antipsychotic activity determined in vivo by inhibition of amphetamine induced locomotor behavior in rats by the po administration. Type of assay: functional. Put shortly:
as §3

In assay [9] the test system is Rattus norvegicus. Nature of the assay: Compound was evaluated for the inhibition of haloperidol induced catalepsy behavior in rats after po administration. Type of assay: functional. An outline of the steps: as §5
Assay [10] relates to Rattus norvegicus. The experiment in a line: Compound was evaluated for the inhibition of apomorphine induced stereotypy behavior in rats after ip administration. Type of assay: functional. Put shortly:
as §4

The test system of assay [11] is Rattus norvegicus. Nature of the assay: Compound was evaluated for the inhibition of apomorphine induced stereotypy behavior in rats after po administration. Type of assay: functional. Put shortly: as §4
The target of assay [12] is T1, Serotonin 2 (5-HT2) receptor. The assay is described as §6. Type of assay: tissue-based. An outline of the steps:
as §1
This is another data set of the same source.

Assay [13] relates to Rattus norvegicus. The experiment in a line: Compound was evaluated for the inhibition of haloperidol induced catalepsy behavior in rats after sc administration; Inactive. The format is functional, organism-based.
In assay [14] the test system is Rattus norvegicus. The experiment in a line: Compound was evaluated for inhibition of apomorphine induced stereotypy behavior in rats after sc administration. Type of assay: functional. Put shortly:
as §4

The target of assay [15] is Adrenergic receptor alpha. The experiment in a line: Compound was evaluated In vitro for its activity by binding to Alpha adrenergic receptor in the rat brain using [3H]prazosin as radioligand. The format is tissue-based.
The target in assay [16] is Adrenergic receptor alpha. Nature of the assay: Compound was evaluated In vitro for its activity by binding to Alpha receptor in the rat brain using [3H]prazosin as radioligand. The format is tissue-based. Put shortly:
as §2

Take `Oc1nc(-c2ccc(CCN3CCN(c4cccc5ccccc45)CC3)cc2)cs1`: the results for the IC50 (in assay [1]; in assay [2]; at D(2) dopamine receptor) were 249 nM, 65 nM and 80 nM, respectively. This compound yielded an ED50 in the assay with Rattus norvegicus [3] of over 10 mg/kg. The MED in the assay with Rattus norvegicus [4] is on record as over 17.8; in the assay with Rattus norvegicus [5] it was 10.
Turning to `CCN1C(=O)Cc2cc(CCN3CCN(c4cccc5ccccc45)CC3)ccc21`, the IC50 in assay [6] was determined as 2.9 nM; in assay [2], 248 nM; at D(2) dopamine receptor it was 81.2 nM.
Regarding `Cc1nc(-c2ccc(CCN3CCN(c4cccc5ccccc45)CC3)cc2)cs1`, the figures for the IC50 (in assay [2]; at D(2) dopamine receptor) were 166 nM and 108 nM, respectively. In the assay with Rattus norvegicus [4], the MED is recorded as over 10.
With `O=C1Cc2cc(CCN3CCN(c4cccc5ccccc45)CC3)ccc2N1`, the IC50 in [6] was 4.87 nM; in assay [7], 20 nM; in [2], 24 nM; on D(2) dopamine receptor, 38 nM. Moreover, the ED50 is 13.3 mg/kg in the assay on Rattus norvegicus [8] and 1.21 mg/kg with Rattus norvegicus [3]. Besides, the MED in the assay with Rattus norvegicus [9] is recorded as 10; in the assay with Rattus norvegicus [5] it was over 10.
Take `Nc1nc(-c2ccc(CCN3CCN(c4cccc5ccccc45)CC3)cc2)cs1`: the concentration for half-maximal inhibition (IC50) came to 11 nM in assay [6], 385 nM in [7], 135 nM in assay [2] and 72 nM at D(2) dopamine receptor. For the same compound, in the assay with Rattus norvegicus [8], the ED50 was 25.3 mg/kg. Besides, the figures for the MED with Rattus norvegicus [10], in the assay with Rattus norvegicus [11] and in the assay on Rattus norvegicus [9] were 10, 32 and 3.2, respectively.
`CC1(C)C(=O)Nc2ccc(CCN3CCN(c4cccc5ccccc45)CC3)cc21`: the concentration for half-maximal inhibition (IC50) in assay [6] is 6.9 nM; in [12] it was 11.8 nM; in assay [2], 40 nM; at D(2) dopamine receptor it was 86 nM.
Take `c1ccc2c(N3CCNCC3)cccc2c1`: the half-inhibitory concentration (IC50) in assay [1] worked out at 62 nM.
As for `O=C(CCCN1CCC(O)(c2ccc(Cl)cc2)CC1)c1ccc(F)cc1` [HALOPERIDOL], the MED entry with Rattus norvegicus [13] was “inactive”. The MED with Rattus norvegicus [4] is reported as 0.032.
For the compound `Oc1nc2ccc(CCN3CCN(c4cccc5ccccc45)CC3)cc2o1`, the IC50 in assay [6] turned out to be 6.2 nM; in assay [12], 10 nM; in assay [2], 45 nM; at D(2) dopamine receptor it was 44 nM. The ED50 with Rattus norvegicus [8] is 40.5 mg/kg; with Rattus norvegicus [3], 1.6 mg/kg. Besides, the MED is given as 10 in the assay on Rattus norvegicus [4] and over 10 in the assay with Rattus norvegicus [5].
For `Cc1sc(N)nc1-c1ccc(CCN2CCN(c3cccc4ccccc34)CC2)cc1`, the IC50 in [2] came out at 234 nM; at D(2) dopamine receptor, 159 nM. Further, the ED50 in the assay with Rattus norvegicus [3] is over 10 mg/kg. The MED with Rattus norvegicus [14] and in the assay on Rattus norvegicus [5] was over 3.2 each time.
`Oc1nc2ccc(CCN3CCN(c4cccc5ccccc45)CC3)cc2s1`: the IC50 in [6] is 2.2 nM; in assay [7], 50 nM; in [15], 24 nM. The compound also registered an MED in the assay on Rattus norvegicus [4] of over 10.
Compound `CN1CCN(C2=Nc3cc(Cl)ccc3Nc3ccccc32)CC1` [CLOZAPINE] came in with a 50% effective dose (ED50) with Rattus norvegicus [3] of 6.9 mg/kg. Further, in the assay on Rattus norvegicus [13], the MED entry is “inactive”.
Turning to `c1ccc2c(N3CCN(CCc4ccc(-c5csnn5)cc4)CC3)cccc2c1`, the IC50 in assay [1] turned out to be 237 nM; in assay [2] it was 105 nM; at D(2) dopamine receptor, 83 nM. In the assay with Rattus norvegicus [4], the MED is over 10.
For `CNc1nc(-c2ccc(CCN3CCN(c4cccc5ccccc45)CC3)cc2)cs1`, the IC50 in [16] is 252 nM; at D(2) dopamine receptor it was 155 nM. The compound further registered an MED in the assay with Rattus norvegicus [4] of over 10.

The values above are taken from ChEMBL document CHEMBL1125261, “1-Naphthylpiperazine derivatives as potential atypical antipsychotic agents” (J Med Chem, 1991).
